For assay [1], the target named is T1, Metabotropic glutamate receptor 4 (Homo sapiens, UniProt Q14833). The assay is described as follows: Allosteric modulator activity at human mGlu4 receptor expressed in CHO cells coexpressing Gqi5 assessed as effect on calcium flux. It counts as functional, cell-based.
Assay [2] concerns the target T1, Metabotropic glutamate receptor 4. Kind of assay: Allosteric modulator activity at human mGlu4 receptor expressed in CHO cells coexpressing Gqi5 assessed as effect on calcium flux in relative to glutamate. Format: functional, cell-based. An outline of the steps:
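hmGluR4/Gqi5 stably transfected CHO cells, 30,000/well, grown overnight at 37 °C, 5% CO2; loaded with 1 μM Fluo-4 AM for 45 min at 37 °C in HBSS/20 mM HEPES/2.5 mM probenecid. Baseline fluorescence read (ex 470, em 540 nm); compound preincubated ~2.5 min, then glutamate EC20, then EC80 2 min later. Ca2+ flux read; 10-point 1:3 concentration-response curves.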
Background: A change in cytosolic calcium serves as a functional read-out for many receptors and channels.

T1 sequence (Q14833 whole entry): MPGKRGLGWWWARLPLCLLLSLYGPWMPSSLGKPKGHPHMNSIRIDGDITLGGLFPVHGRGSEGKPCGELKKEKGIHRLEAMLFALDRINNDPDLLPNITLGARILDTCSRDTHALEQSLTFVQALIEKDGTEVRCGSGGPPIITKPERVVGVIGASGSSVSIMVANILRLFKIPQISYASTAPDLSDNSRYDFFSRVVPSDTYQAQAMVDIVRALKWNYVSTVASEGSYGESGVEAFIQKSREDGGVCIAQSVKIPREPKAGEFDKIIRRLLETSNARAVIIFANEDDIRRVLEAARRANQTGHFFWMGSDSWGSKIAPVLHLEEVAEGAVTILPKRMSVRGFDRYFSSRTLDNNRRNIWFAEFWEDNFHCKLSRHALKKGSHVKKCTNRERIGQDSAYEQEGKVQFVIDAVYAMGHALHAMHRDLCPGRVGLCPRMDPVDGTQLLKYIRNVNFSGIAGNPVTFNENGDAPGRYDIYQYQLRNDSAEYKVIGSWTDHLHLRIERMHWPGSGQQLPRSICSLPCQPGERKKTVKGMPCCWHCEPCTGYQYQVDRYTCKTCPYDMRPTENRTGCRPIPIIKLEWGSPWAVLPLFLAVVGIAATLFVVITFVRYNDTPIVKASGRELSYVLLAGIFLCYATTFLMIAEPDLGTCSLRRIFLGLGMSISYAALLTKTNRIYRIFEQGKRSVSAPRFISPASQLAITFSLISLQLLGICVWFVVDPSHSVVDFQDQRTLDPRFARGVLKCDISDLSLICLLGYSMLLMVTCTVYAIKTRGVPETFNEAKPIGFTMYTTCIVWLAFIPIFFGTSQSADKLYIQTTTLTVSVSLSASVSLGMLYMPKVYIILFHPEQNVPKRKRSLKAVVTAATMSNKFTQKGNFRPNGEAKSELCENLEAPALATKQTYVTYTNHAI

A word on the EC50: it is the concentration that produces a half-maximal response. As a reminder, the Emax is the size of the effect at its maximum, as opposed to the concentration needed. As for `O=C(Nc1cc(Cl)cc(Cl)c1)[C@H]1CCCC[C@H]1C(=O)O` (relative stereo), in assay [1] (read-out: EC50), the half-maximal effective concentration (EC50) worked out at 0.74 µM. Besides, the Emax in assay [2] stood at 127%.

With `O=C(Nc1cc(Cl)cc(Cl)c1)[C@H]1CC=CC[C@H]1C(=O)O`, the EC50 in assay [1] (read-out: EC50) was determined as 2.7 µM. The maximal response (Emax) in assay [2] was 150%.

On to `O=C(O)[C@@H]1CCC[C@H](C(=O)Nc2cc(Cl)cc(Cl)c2)C1`, for which the EC50 result in assay [1] (cho) is recorded as “Not Active”.

As to `O=C(Nc1cc(Cl)cc(Cl)c1)[C@H]1CC[C@H]1C(=O)O` (single isomer, unassigned), the half-maximal effective concentration (EC50) result in assay [1] (cho) was “Not Active”.

Take `Cc1ccc(NC(=O)[C@H]2CCCC[C@H]2C(=O)O)cc1C`: the EC50 result in assay [1] (cho) was “Not Active”.

In the case of `O=C(Nc1ccc(F)c(F)c1)[C@H]1CCCC[C@H]1C(=O)O`, the EC50 result in assay [1] (cho) is listed as “Not Active”.

As for `Cc1nc(NC(=O)[C@H]2CCCC[C@H]2C(=O)O)nn1C`, in assay [1] (cho), the 50% effective concentration (EC50) result is “Not Active”.

Take `Cc1cc(C)cc(NC(=O)[C@H]2CCCC[C@H]2C(=O)O)c1`: the concentration for a half-maximal effect (EC50) entry in assay [1] (cho) was “Not Active”.

Turning to `O=C(Nc1cc(Cl)cc(Cl)c1)[C@H]1CCCC[C@H]1C(=O)NC1CC1`, the half-maximal effective concentration (EC50) result in assay [1] (cho) is “Not Active”.

For `CNC(=O)[C@@H]1CCCC[C@@H]1C(=O)Nc1cc(Cl)cc(Cl)c1`, the EC50 in assay [1] (read-out: EC50) came out at 10 µM. In assay [2], the Emax is 106%.

On to `O=C(NC1CCCCC1)[C@H]1CCCC[C@H]1C(=O)O`, for which, in assay [1] (cho), the EC50 result is “Not Active”.

Turning to `O=C(Nc1cc(Cl)cc(Cl)c1)[C@H]1CCCC[C@H]1c1nsc(=O)[nH]1`, the concentration giving a half-maximal response (EC50) entry in assay [1] (cho) is on record as “Not Active”.

On to `O=C(Nc1cc(F)cc(F)c1)[C@H]1CCCC[C@H]1C(=O)O`, for which the EC50 entry in assay [1] (cho) is on record as “Not Active”.

As to `CN(C)C(=O)[C@@H]1CCCC[C@@H]1C(=O)Nc1cc(Cl)cc(Cl)c1`, the EC50 result in assay [1] (cho) is “Not Active”.

Regarding `O=C(Nc1cc(F)cc(Cl)c1)[C@H]1CCCC[C@H]1C(=O)O`, in assay [1] (read-out: EC50), the EC50 was 2 µM. Also, in assay [2], the maximum response (Emax) came out at 138%.

Regarding `CC1(C)[C@H](C(=O)Nc2cc(Cl)cc(Cl)c2)[C@@H]1C(=O)O`, the EC50 result in assay [1] (cho) is on record as “Not Active”.

Take `O=C(Nc1cc(C(F)(F)F)cc(C(F)(F)F)c1)[C@H]1CCCC[C@H]1C(=O)O`: the EC50 entry in assay [1] (cho) is on record as “Not Active”.

With `N#C[C@@H]1CCCC[C@@H]1C(=O)Nc1cc(Cl)cc(Cl)c1`, the EC50 in assay [1] (read-out: EC50) was 2 µM. Moreover, in assay [2], the Emax was determined as 55%.

For the compound `CC1=CC[C@H](C(=O)Nc2cc(Cl)cc(Cl)c2)[C@H](C(=O)O)C1`, the EC50 entry in assay [1] (cho) is given as “Not Active”.

In the case of `NC(=O)[C@@H]1CC=CC[C@@H]1C(=O)Nc1cc(Cl)cc(Cl)c1`, the EC50 in assay [1] (read-out: EC50) stood at 3.1 µM. The Emax in assay [2] is 94%.

Take `O=C(Nc1cc(Cl)cc(Cl)c1)[C@H]1CCCC[C@H]1c1nnn[nH]1`: the 50% effective concentration (EC50) in assay [1] (read-out: EC50) is more than 10 µM. Also, the maximal effect (Emax) in assay [2] amounted to 152%.

Take `O=C(Nc1cc(Cl)cc(Cl)c1)[C@H]1CCCC[C@H]1C(=O)N1CCOCC1`: the EC50 result in assay [1] (cho) is “Not Active”.

In the case of `O=C(O)CCC(=O)Nc1cc(Cl)cc(Cl)c1`, the EC50 entry in assay [1] (cho) was “Not Active”.

Take `NC(=O)[C@@H]1CCCC[C@@H]1C(=O)Nc1cc(Cl)cc(Cl)c1`: the EC50 in assay [1] (read-out: EC50) was 0.95 µM. Also, the maximal response (Emax) in assay [2] stood at 104%.

Take `O=C(NN1CCOCC1)[C@H]1CCCC[C@H]1C(=O)O`: the concentration giving a half-maximal response (EC50) entry in assay [1] (cho) is “Not Active”.

Consider `O=C(NCc1ccccc1)[C@H]1CCCC[C@H]1C(=O)O`, for which, in assay [1] (cho), the EC50 entry is recorded as “Not Active”.

For the compound `O=C(Nc1cc(Cl)cc(Cl)c1)[C@@H]1[C@H](C(=O)O)[C@H]2C=C[C@@H]1C2`, in assay [1] (cho), the EC50 result was “Not Active”.

`O=C(Nc1cccc(Br)c1)[C@H]1CCCC[C@H]1C(=O)O`: the 50% effective concentration (EC50) entry in assay [1] (cho) is reported as “Not Active”.

In the case of `O=C1[C@H]2CCCC[C@H]2C(=O)N1c1cc(Cl)cc(Cl)c1`, the concentration for a half-maximal effect (EC50) in assay [1] (read-out: EC50) stood at 3.3 µM. For the same compound, the Emax in assay [2] was found to be 152%.

Consider `O=C(O)C1CCCN(C(=O)Nc2cc(Cl)cc(Cl)c2)C1` (stereo not given), for which the concentration giving a half-maximal response (EC50) entry in assay [1] (cho) is given as “Not Active”.

For the compound `O=C(NC1CCC1)[C@H]1CCCC[C@H]1C(=O)O`, the EC50 entry in assay [1] (cho) is on record as “Not Active”.

For the compound `O=C(Nc1ccccc1)[C@H]1CCCC[C@H]1C(=O)O`, in assay [1] (read-out: EC50), the half-maximal effective concentration (EC50) is more than 10 µM. Also, the Emax in assay [2] worked out at 39%.

Regarding `O=C(Nc1cc(Cl)cc(Cl)c1)[C@H]1CCC[C@H]1C(=O)O`, the EC50 result in assay [1] (cho) is recorded as “Not Active”.

With `O=C(Nc1ccccn1)[C@H]1CCCC[C@H]1C(=O)O`, the half-maximal effective concentration (EC50) entry in assay [1] (cho) is listed as “Not Active”.

Take `O=C(Nc1cc(Cl)cc(Cl)c1)[C@H]1CCCC[C@H]1C(=O)NC1CCCC1`: the EC50 result in assay [1] (cho) is “Not Active”.

As to `CCCNC(=O)[C@@H]1CCCC[C@@H]1C(=O)Nc1cc(Cl)cc(Cl)c1`, the half-maximal effective concentration (EC50) in assay [1] (read-out: EC50) came out at 9.6 µM. The maximum response (Emax) in assay [2] amounted to 57%.

Turning to `O=C(Nc1cc(Cl)cc(Cl)c1)[C@H]1CCCC[C@H]1C(=O)NCC1CC1`, in assay [1] (read-out: EC50), the EC50 was 10 µM. In addition, in assay [2], the Emax was 80%.

`O=C(Nc1cc(Cl)cc(Cl)c1)[C@@H]1[C@H](C(=O)O)[C@@H]2C=C[C@H]1C2`: in assay [1] (cho), the half-maximal effective concentration (EC50) entry is “Not Active”.

The values are drawn from ChEMBL document CHEMBL1155331, “Synthesis and SAR of a novel positive allosteric modulator (PAM) of the metabotropic glutamate receptor 4 (mGluR4)” (Bioorg Med Chem Lett, 2009).
